The record followed here is ChEMBL document CHEMBL4513216, “Probing the Open Global Health Chemical Diversity Library for Multistage-Active Starting Points for Next-Generation Antimalarials” (ACS Infect Dis, 2020).

This data set can be described thus: Toxicity liver stage against HepG2, at 10uM. Format: cell-based. Also on record: test concentration 10 uM, cell line HepG2-A16-CD81EGFP. Particulars: human, HepG2-A16-CD81EGFP cells; read-out: INHIBITION
In a few lines: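 Uninfected HepG2-A16-CD81EGFP cells, 3 × 10^3 per well, 1536-well, plated on prespotted compound at 10 μM final, parasite-free screening media added to match infected plates; puromycin 10 μM positive, DMSO 0.5% negative; run in parallel with 48 h PbLuc assay at 37 °C, 5% CO2; viability by CellTiter-Glo luminescence, normalized to controls.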
For `Cc1nc2cc(C(=O)N(CCC#N)CC3CCCO3)ccc2[nH]1` (stereo unspecified), the cytotoxicity at 10 µM is -0.58%. As to `O=C(CCc1nc2cccnc2[nH]1)NCc1ccncc1`, the cytotoxicity at 10 µM came out at 3.72%.

Consider `CS(=O)(=O)NCC1CCN(C(=O)Oc2ccccc2)CC1`, for which the cytotoxicity at 10 µM was -151%. Next, `CCc1c(C)nc2n(c1=O)CC(C(=O)Nc1ncccc1C)CS2` (stereo unspecified): 7.14%. Regarding `CCCNC(=O)c1nc2c(o1)CN(c1ncccn1)C2`, the cytotoxicity at 10 µM amounted to 1.95%. As to `O=C(NC[C@H]1OC[C@@H]2CCN(c3ccccn3)C[C@@H]21)c1ccco1`, the cytotoxicity at 10 µM worked out at 1.32%.

`COCC1CN(Cc2ccsc2)Cc2cnn(C)c21` (stereo unspecified): the cytotoxicity at 10 µM is 5.58%. For the compound `CC(C)CNC(=O)c1nc2c(s1)CCN(C(=O)c1ccc(Cl)cc1)CC2`, the cytotoxicity at 10 µM worked out at 7.4%. Next, `C[C@H]1C[C@@H]2CCN(C(=O)c3ccccn3)C[C@H]2O1`: 4.17%. Regarding `C[C@@H]1C[C@H]2CN(C(=O)c3ccncn3)C[C@H]2O1`, the cytotoxicity at 10 µM was determined as 0.748%. Next, `CC(C)CC(=O)N1CC[C@H]2C[C@H](c3nccs3)O[C@@H]2C1`: -0.966%; `O=C(c1cc(-n2cnnn2)ccc1Cl)N1CCCCCC1`: 5.56%.

As for `CCN(CC)CCNC(=O)c1ccn(COc2cc(C)cc(C)c2)n1`, the cytotoxicity at 10 µM was 4.36%. With `CC(=O)N1CCC(c2c(CN(C)C)cnc3cc(C)nn23)CC1`, the cytotoxicity at 10 µM worked out at 2.54%. As to `Cc1noc(C)c1CC(=O)N1CCCC(Cc2ccccn2)C1` (stereo unspecified), the cytotoxicity at 10 µM is 4.75%. For the compound `CC(C)CC(=O)N1CCCC1c1cc(CO)[nH]n1` (stereo unspecified), the cytotoxicity at 10 µM is 3.05%. Next, `Cc1nc(O)c2nnn(C[C@H]3CCCN3C(=O)c3ccccc3C)c2n1`: -7.36%; `O=C(c1ccccc1)N1CC2(CCNC2)OCc2ccccc21` (stereo unspecified): 13%; `COc1cccc(CNCCc2cccc(C(N)=O)c2)c1`: 9.83%. For `CCOc1ccc(NC(=O)c2cc(C)c(C)o2)cc1CO`, the cytotoxicity at 10 µM was found to be 3.78%. With `COCCN(CCOC)C(=O)c1ccoc1C`, the cytotoxicity at 10 µM was found to be 6.72%. Consider `CC(NCc1cccc(COC2CCCC2)c1)c1cnn(C)c1` (stereo unspecified), for which the cytotoxicity at 10 µM amounted to 4.34%. Turning to `CC(C)N(CC(=O)Nc1cccc(C(=O)N(C)C)c1)C1CC1`, the cytotoxicity at 10 µM is -4.81%. `COc1cccc(COCC(=O)NC(C(N)=O)c2ccccc2F)c1` (stereo unspecified): the cytotoxicity at 10 µM is -4.55%. Turning to `CNC(=O)c1cc(NC(=O)NC2CC2)ccc1F`, the cytotoxicity at 10 µM was 5.13%.

Take `COC(=O)CCNC(=O)c1nnn(-c2ccccc2)c1C(F)(F)F`: the cytotoxicity at 10 µM was -4.27%. On to `CCNc1cc2c(nn1)CCN(C(=O)C1COc3ccccc3C1)C2` (stereo unspecified), for which the cytotoxicity at 10 µM was -4.83%. As to `COCc1ccc(C(=O)N2CCN(CCS(C)(=O)=O)CC2)cc1`, the cytotoxicity at 10 µM is -1.33%. Turning to `CCCOC1CCCN(C(=O)c2ccnc(N3CCN(C)CC3)c2)C1` (stereo unspecified), the cytotoxicity at 10 µM is -5.7%.

In the case of `O=C(Nc1cccc(F)c1)N1CCN(Cc2noc(C3CC3)n2)CC1`, the cytotoxicity at 10 µM is 3.8%. Take `c1ccc2c(c1)OCCCC2NCc1nnc2n1CCCCC2` (stereo unspecified): the cytotoxicity at 10 µM was -0.044%. The result for `COCC(NC(=O)c1cc(C)n(C)n1)c1cccc(C(F)(F)F)c1` (stereo unspecified) reads 9.43%; that for `CC(C)CCn1ccc(NC(=O)N2CCCC2CN2CCOCC2)n1` (stereo unspecified), -2.16%. In the case of `Cc1cn2c(n1)CCC(NC(=O)COCCOc1ccccc1)C2` (stereo unspecified), the cytotoxicity at 10 µM is -4.44%. With `COc1ccc(C2CCCCCN2S(N)(=O)=O)cc1` (stereo unspecified), the cytotoxicity at 10 µM is 8.87%. On to `COc1ccccc1N1CCCC(Nc2nccnc2C#N)C1` (stereo unspecified), for which the cytotoxicity at 10 µM was 18.3%. Next, `O=c1oc(-c2ccc(F)cc2)nn1CCc1ccccn1`: -5.65%; `O=C(c1ccccn1)N(CCO)Cc1cc(Br)ccc1F`: 9.91%; `Cc1ccc(NC(=O)NCCc2ccncc2C)c(N(C)C)n1`: 12.9%. Take `Cc1ccc(NS(=O)(=O)c2cc(C(=O)O)oc2C)c(Br)c1`: the cytotoxicity at 10 µM stood at 1.83%. `CN(C)C(=O)c1cc(NC(=O)N2CCCC(C(F)(F)F)C2)ccn1` (stereo unspecified): the cytotoxicity at 10 µM was -3.58%. As to `COCCN1CCN(S(C)(=O)=O)Cc2cccnc21`, the cytotoxicity at 10 µM was found to be 5.7%. For `O=C(c1ccco1)N1CCO[C@@H]2CNCC[C@@H]2C1`, the cytotoxicity at 10 µM was -75.2%. Next, `Cc1ncnc2c1CCN(C(=O)c1cccn1C)CC2`: -75.1%. With `O=C(NCCNc1cccnc1)C(c1cccnc1)N1CCCC1` (stereo unspecified), the cytotoxicity at 10 µM turned out to be 4.11%. With `O=C1CCC2(CCCN(C(=O)C3CCCC3)C2)CN1CCc1c[nH]cn1` (stereo unspecified), the cytotoxicity at 10 µM is -0.699%. Consider `Cc1ncsc1CCN(C)C(=O)c1ccc(Cn2cnnn2)cc1`, for which the cytotoxicity at 10 µM is -9.17%. `CC1(C)Cc2nc(C(C)(C)C)ncc2C(NC(=O)Cc2nnn[nH]2)C1` (stereo unspecified): the cytotoxicity at 10 µM is -3.67%. Turning to `CCN(Cc1ccc(-c2ccccn2)cc1)C1CCS(=O)(=O)C1` (stereo unspecified), the cytotoxicity at 10 µM is -9.25%. With `Cc1ccc(CN2CCN(Cc3cc(C)n[nH]3)CC2CCO)cc1` (stereo unspecified), the cytotoxicity at 10 µM is 1.13%.

Take `COc1ccc(Cl)cc1C(=O)N1C[C@H](C(C)C)[C@@H](N)C1`: the cytotoxicity at 10 µM came out at 1.17%. Take `COCCn1ccnc1C1CCCN(c2ncnc3c(C)csc23)C1` (stereo unspecified): the cytotoxicity at 10 µM is 2.57%. As for `COCCNc1nc2c(c(NCc3cnc(C)c(C)c3)n1)CCNCC2`, the cytotoxicity at 10 µM is -1.22%. `OCc1ccc(CN2CCC(n3cc(-c4ccc(F)cc4)nn3)CC2)o1`: the cytotoxicity at 10 µM was 5.54%.

As to `O=C(c1cnc(C2CC2)nc1O)N1CCN(Cc2ccccc2F)CC1`, the cytotoxicity at 10 µM is -1.83%. On to `CC(C)n1ccc(CN2CCN(c3cc(NC4CC4)nc(N)n3)CC2)c1`, for which the cytotoxicity at 10 µM is -1.45%. As to `CCC(=O)NCc1ccc(N2CCCCC2)cc1`, the cytotoxicity at 10 µM was -6.89%.

Take `O=C(NCc1csc(Br)c1)N1CCC(O)CC1`: the cytotoxicity at 10 µM was -11.8%. On to `CN1CC(C(=O)NCc2ccnc(-n3cccn3)c2)CC1=O` (stereo unspecified), for which the cytotoxicity at 10 µM was -0.867%. As for `CCC1c2ccsc2CCN1C(=O)NCc1ccnc(N(C)C)c1` (stereo unspecified), the cytotoxicity at 10 µM is -11.9%.

`Cc1nc(C)n(CC2CN(CCOCC(F)(F)F)CCO2)n1` (stereo unspecified): the cytotoxicity at 10 µM was -1.95%. Consider `Cc1cc(NC(=O)NCc2cccnc2OC(C)C)n(C)n1`, for which the cytotoxicity at 10 µM came out at 3.2%. `Cc1ncsc1CN1Cc2cnn(C)c2C(COCC2CC2)C1` (stereo unspecified): the cytotoxicity at 10 µM turned out to be 3.04%. Next, `O=C(NCc1cncc2c1CCN(CC1CCOC1)C2)c1ccno1` (stereo unspecified): 13%. For `Cc1cccc(CN2CC[C@H]3[C@H]2CCN3C(=O)c2cnn(C)c2)n1`, the cytotoxicity at 10 µM was found to be 14.4%.

Consider `c1cncc(CO[C@H]2CO[C@@]3(CCN(Cc4ccoc4)C3)C2)c1`, for which the cytotoxicity at 10 µM is -3.24%. Consider `CCC(=O)N1CC[C@H]2[C@H](C[C@@H](CN3CCCC3)N2c2nccs2)C1`, for which the cytotoxicity at 10 µM turned out to be 10.2%. `O=C1COC2(CCN(Cc3ccoc3)CC2)CN1`: the cytotoxicity at 10 µM is -11.3%. As to `CN1CCCCC12CCN(c1nncs1)CC2`, the cytotoxicity at 10 µM was 6.89%. With `O=C(N[C@@H]1CN(Cc2cccs2)[C@@H]2COC[C@@H]21)C1CCC1`, the cytotoxicity at 10 µM is 9.34%. As to `Cc1cc(CN2CC[C@H]3OCC[C@@]3(C(=O)NCc3ccco3)C2)no1`, the cytotoxicity at 10 µM was 6.73%.
